CCR6 antag – CCR6 receptor antagonists, primary screen, cell-based, CHO-K1, luminescence, beta-arrestin, uHTS; inhibition, % at 20 µM; C-C chemokine receptor type 6 (Homo sapiens), P51684; CHO-K1 CCR6 PathHunter beta-arrestin, CCL20-stimulated; AID 493098, 2011; actives 0.49% (n = 340,000);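 active = compounds whose inhibition of the agonist-driven luminescence signal at 20 µM reaches about 50%, limit read from the data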;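 also: cells stimulated with CCL20 at 14 nM final; plate controls were DMSO with CCL20 for no effect and DMSO without agonist for full effect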
APJ ag – agonists of human apelin receptor APJ, primary screen, CHO-K1 cells, PathHunter beta-arrestin, luminescence | P35414 | 0% DMSO wells, 100% apelin | activation, % at 20 µM | actives 0.11% (n = 330,000);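 active = activation more than six SD over the plate average, tested at 20 µM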;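 also: 0% = DMSO alone and 100% = apelin-13 at 10 nM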
Target sequence (P35414 whole entry, looked up): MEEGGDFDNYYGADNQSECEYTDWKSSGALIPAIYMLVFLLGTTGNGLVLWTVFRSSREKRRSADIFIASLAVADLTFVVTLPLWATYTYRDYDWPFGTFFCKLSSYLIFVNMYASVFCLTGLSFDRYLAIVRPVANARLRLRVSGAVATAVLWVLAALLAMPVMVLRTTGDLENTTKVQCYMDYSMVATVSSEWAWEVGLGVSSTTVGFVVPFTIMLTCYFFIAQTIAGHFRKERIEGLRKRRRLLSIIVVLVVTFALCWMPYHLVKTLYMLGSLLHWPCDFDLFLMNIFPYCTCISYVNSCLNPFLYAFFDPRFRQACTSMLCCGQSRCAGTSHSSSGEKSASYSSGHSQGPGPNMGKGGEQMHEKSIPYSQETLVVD
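Material: engineered CHO-K1 APJ arrestin reporter cells; amount: 1000 CHO-K1 reporter cells seeded per well; incubation: compound stimulation 90 min at 25 °C, detection 60 min; signal: luminescent beta-gal fragment complementation, chemiluminescent substrate; read-out basis: APJ agonist activity; controls: DMSO-only wells as negative, 10 nM Apelin-13 as positive control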
EBI2 antag – EBI2 receptor antagonists, beta-arrestin recruitment, primary screen, cell-based, luminescence, 7a,25-OHC stimulation, uHTS. AID 651636, 2012. actives 0.81% (n = 360,000). inhibition, % at 5 µM. 7a,25-OHC stimulated. G-protein coupled receptor 183 (Homo sapiens), P32249; in the data active = inhibition above about 38%;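 also: enzyme fragment complementation signal reports receptor beta-arrestin coupling in cells; 0% = agonist plus DMSO wells and 100% = wells without agonist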
CXCR6 inh – CXCR6 receptor inhibitors, primary screen, cell-based, beta-arrestin, luminescence, CHO-K1 PathHunter, 1536-well; C-X-C chemokine receptor type 6 (Homo sapiens), O00574; inhibition, % at 20 µM; actives 0.36% (n = 360,000); in the data active = inhibition above about 34%, passing the limit was not always enough;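 also: antagonist mode with CXCL16 agonist at 10 nM final; 0% = 10 nM CXCL16 with DMSO and 100% = unstimulated wells without agonist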
APJ antagonist – antagonists of human apelin receptor APJ, primary screen, CHO-K1 cells, beta-arrestin complementation, luminescence. actives 0.32% (n = 330,000). P35414. AID 2521, 2010. inhibition, % at 20 µM;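 active = inhibition above about 40% at 20 µM, limit read from the data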;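 also: cells challenged with 10 nM apelin-13 agonist together with compound; plate controls were apelin-13 plus DMSO wells for no effect and DMSO wells lacking apelin-13 for full effect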
Starred values were filed as active, the others as inactive; . = no result given. This is a sample that favours compounds with a hit; in the whole collection about 1.5% have one here.

SMILES | CCR6 antag | APJ ag | EBI2 antag | CXCR6 inh | APJ antagonist
CC1(C)Cc2cccc(OC(=O)NC3CCCCC3)c2O1 | . | . | -15 | 5 | .
CCCCC(=O)N(C)c1c(CC)nc2c(OCc3ccccc3C)cccn12 | . | . | 3 | -4 | .
CC/C(=C\C1CCCCC1)C(NP(=O)(c1ccccc1)c1ccccc1)c1ccccc1 (configuration not stated) | 35 | -2 | -22 | 44* | 21
CCC1=NN(C(=O)c2cccc(Br)c2)C(O)(c2ccc(Br)cc2)C1 (configuration not stated) | 56* | -5 | 13 | 32 | 28
O=[N+]([O-])c1ccc(S(=O)Cc2ccccc2)c([N+](=O)[O-])c1 (configuration not stated) | 102* | . | 7 | 92* | .
Cc1ccc2nc(-c3ccc(Cl)cc3)c(Cc3cccc(Cl)c3)n2c1 | . | . | 31 | 20 | .
Cc1ccc(C(=O)Nc2nnc([C@H]3C[C@H](O)[C@@H](CO)O3)s2)cc1 | . | . | 9 | 0 | .
COc1ccc(CC(=O)Nc2cccc(-c3nnc(-c4ccccc4)o3)c2)cc1OC | 0 | . | -32 | -11 | .
COCCN(CCOC)C(=O)C1CCN(c2ccc(S(=O)(=O)N3CCOCC3)cc2[N+](=O)[O-])CC1 | 4 | -9 | -4 | 11 | 8
O=C1N=C(N2CCCC2)S/C1=C\c1ccccc1 | 7 | 0 | 0 | -5 | -2
CN(C)c1nc(=NCc2cccs2)ss1 | 111* | . | 23 | 92* | .
CCOC(=O)C1=C(O)/C(=C/c2cn(CC(=O)NCC3CCCO3)c3ccccc23)SC1=Nc1ccc(C)cc1 (configuration not stated) | 16 | -11 | 49* | 12 | 17
CCN1C(=O)/C(=C/C=C2/Sc3ccc4ccccc4c3N2CCO)SC1=S | 51* | -3 | 12 | 9 | 27
COC(=O)C(C#N)(CCC(=O)c1ccccc1)CCC(=O)c1ccccc1 | . | . | 4 | 2 | .
COc1cc(N=Nc2cccc(S(N)(=O)=O)c2)c2ccccc2c1N | 67* | . | 13 | 31 | .
CCCCN(CCCNC(=S)NCCCc1cnc[nH]1)c1ccc(Br)cn1 | . | . | 1 | 4 | .
COc1ccccc1COCC(O)CN(Cc1ccco1)Cc1ccccc1O (configuration not stated) | 88* | -2 | 7 | 4 | 2
COc1ccc(N2C(=O)CC(Sc3n[nH]c(-c4cccc(C)c4)n3)C2=O)cc1 (configuration not stated) | 4 | -1 | 6 | -1 | 4
O=C(Nc1cccc(C(=O)N2CCOCC2)c1)C1CCCCC1 | . | . | -8 | 2 | .
COc1cc(C(=O)NC(=S)N(C)Cc2ccccc2)cc(OC)c1OC | 9 | -6 | 2 | 5 | 5
COc1ccc(/C=C2\SC(=N)N(c3nccs3)C2=O)cc1OC | 59* | -4 | 10 | 39 | 20
C=CCN(CC=C)Cc1cc(=O)oc2ccc3ccccc3c12 | . | . | 6 | 8 | .
COc1cc(CC(=O)N2c3ccccc3N=C(c3ccccc3)C2C(=O)NCc2ccccc2)cc(OC)c1 (configuration not stated) | . | . | 12 | . | .
C/C=C/c1cccc(-c2nc(C(=O)NC3CCC3)cc3c2[C@H](CCO)N(S(=O)C(C)(C)C)C3)c1 (some centres not stated) | . | . | 13 | -2 | .
CCOc1ccccc1N1C(=O)CC(Sc2n[nH]c(-c3ccccc3)n2)C1=O (configuration not stated) | 70* | -2 | -12 | -8 | 4
SMILES | CCR6 antag | APJ ag | EBI2 antag | CXCR6 inh | APJ antagonist
COC[C@H]1CCCN1c1ccc2c(c1)O[C@H](COCc1ccccc1)CN([C@H](C)c1ccccc1)S2(=O)=O | . | . | 23 | -4 | .
COC(=O)C1=C(C(=O)OC)SC(=C2C(=S)C(C)(C)N(C(=O)C(C)C)c3ccccc32)S1 | 53* | -5 | 31 | 32 | 29
O=c1c(Br)ccc(Br)cc1Br | 111* | . | 8 | 95* | .
Cc1ccc(S(=O)(=O)NC2=C(N3CCN(Cc4ccccc4)CC3)C(=O)c3ccccc3C2=O)cc1 | 54* | 2 | 2 | 5 | -33
O=C(CN1C(=O)/C(=C\c2ccccc2Br)Oc2ccccc21)NCCCN1CCOCC1 | 68* | -4 | 4 | 1 | 17
Cc1ccc(OCC(=O)N2CCN(c3ccc([N+](=O)[O-])c(N4CCOCC4)c3)CC2)cc1 | 14 | -8 | 56* | 4 | 5
N#CC(=C1CCCC1)c1nc(-c2ccccc2O)cs1 | 17 | -3 | 65* | 6 | -9
O=C(NC(=S)Nc1ccc(-c2ccc(CO)o2)cc1)c1cccs1 | 46 | -7 | 7 | 16 | 51*
CC1(C)CC2(C)OC2C2(C1)N=NC(=Nc1ccccc1)O2 (configuration not stated) | . | . | -57 | 4 | .
CC1(C(=O)Nc2ccc3ccccc3c2)CCC(=O)N1C1CC1 (configuration not stated) | . | . | -13 | 1 | .
COC(=O)C1CN(S(=O)(=O)c2ccc(C)cc2)CCN1S(=O)(=O)c1ccc(C)cc1 (configuration not stated) | 8 | -3 | 55* | 2 | 12
O=[N+]([O-])c1cccc(/C=N/Nc2nc(C(Cl)(Cl)Cl)nc3ccccc23)c1 | -4 | 15* | -2 | -5 | -41
O=C(CC[C@H]1O[C@@H](n2cnc3c(NC(=O)c4ccccc4)ncnc32)[C@H](O)[C@@H]1O)NCC1CCCCC1 | . | . | -3 | -4 | .
CC(=O)OC[C@@H]1CN(Cc2ccccc2)C[C@H](n2cnc3c(N4CCOCC4)ncnc32)O1 | . | . | 0 | 1 | .
Nc1nn(S(=O)(=O)c2ccccc2)cc1-c1ccc([N+](=O)[O-])cc1 | 12 | 9.9* | -17 | -11 | -63
C/C(=N\Nc1ccc(C(=O)c2c(C)cc3ccccn23)cc1[N+](=O)[O-])c1ccc(O)cc1 | 41 | -5 | 40 | 47* | 17
COc1ccc(-c2nc3ccc(C)cn3c2Cc2ccccc2)cc1OC | . | . | 19 | 11 | .
COc1ccc([N+](=O)[O-])cc1CN1CCN(c2ncc(Cc3ccccc3)cn2)CC1 | . | . | 8 | . | .
O=C(Cn1ccc2ccccc2c1=O)Nc1ccc2c(c1)OCO2 | 69* | -5 | -8 | -6 | -5
COc1ccc(/C=C/C(=O)N2CCN(C)CC2)cc1OC | -4 | -3 | -4 | -8 | 9
Cc1cccc(Nc2nc(-c3sc(C)nc3C)cs2)c1 | -10 | -1 | 57* | 6 | -3
CCCCCNC(=O)CCCCn1c(=O)[nH]c2cc(OCC)c(OCC)cc2c1=O | 5 | 2 | -5 | -3 | 5
C[C@H]1CN([C@@H](C)CO)C(=O)c2cc(NC(=O)C3CCCCC3)ccc2O[C@H]1CN(C)S(=O)(=O)c1ccccc1 | 15 | -4 | 13 | 9 | 18

Assay outcomes from PubChem BioAssay.
